Measured values reported in ChEMBL document CHEMBL1137312, “Design and synthesis of a novel photoaffinity ligand for the dopamine and serotonin transporters based on 2beta-carbomethoxy-3beta-biphenyltropane” (J Med Chem, 2006).
Activity calls are given as the source filed them. No cut-off for these calls is given here.

Experiments:
[1] = target: Sodium-dependent dopamine transporter (Rattus norvegicus, UniProt P23977); test: Displacement of [3H]WIN-35428 from DAT in rat striatal membrane; assay type: cell membranes, Striatum
Chain of Sodium-dependent dopamine transporter (P23977 whole entry): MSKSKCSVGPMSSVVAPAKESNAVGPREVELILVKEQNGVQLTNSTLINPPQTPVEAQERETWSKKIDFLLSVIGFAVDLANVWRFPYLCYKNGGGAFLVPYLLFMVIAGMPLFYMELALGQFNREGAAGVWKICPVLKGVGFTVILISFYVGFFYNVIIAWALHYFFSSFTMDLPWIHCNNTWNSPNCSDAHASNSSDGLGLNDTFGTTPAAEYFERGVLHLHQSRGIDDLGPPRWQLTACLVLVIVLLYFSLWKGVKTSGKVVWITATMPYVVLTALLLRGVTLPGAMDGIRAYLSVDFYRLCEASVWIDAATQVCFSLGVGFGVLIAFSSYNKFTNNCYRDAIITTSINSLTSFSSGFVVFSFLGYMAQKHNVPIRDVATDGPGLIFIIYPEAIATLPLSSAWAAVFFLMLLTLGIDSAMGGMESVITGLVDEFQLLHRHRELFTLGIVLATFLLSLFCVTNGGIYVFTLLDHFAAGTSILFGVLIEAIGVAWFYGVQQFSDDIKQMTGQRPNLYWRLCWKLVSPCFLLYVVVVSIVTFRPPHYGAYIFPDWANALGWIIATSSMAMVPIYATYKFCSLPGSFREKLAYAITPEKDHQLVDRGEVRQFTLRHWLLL
Outline: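 Competition binding against [3H]WIN 35 428 in rat striatal membranes. Ligand was used as free base, freshly prepared and kept in the dark. Ki from at least three independent experiments, each in triplicate. Values are mean ± SEM.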

[2] = target: Sodium-dependent serotonin transporter (Rattus norvegicus, UniProt P31652); test: Displacement of [3H]citaloporam from SERT in rat brain; assay type: tissue-based
Chain of Sodium-dependent serotonin transporter (P31652 whole entry): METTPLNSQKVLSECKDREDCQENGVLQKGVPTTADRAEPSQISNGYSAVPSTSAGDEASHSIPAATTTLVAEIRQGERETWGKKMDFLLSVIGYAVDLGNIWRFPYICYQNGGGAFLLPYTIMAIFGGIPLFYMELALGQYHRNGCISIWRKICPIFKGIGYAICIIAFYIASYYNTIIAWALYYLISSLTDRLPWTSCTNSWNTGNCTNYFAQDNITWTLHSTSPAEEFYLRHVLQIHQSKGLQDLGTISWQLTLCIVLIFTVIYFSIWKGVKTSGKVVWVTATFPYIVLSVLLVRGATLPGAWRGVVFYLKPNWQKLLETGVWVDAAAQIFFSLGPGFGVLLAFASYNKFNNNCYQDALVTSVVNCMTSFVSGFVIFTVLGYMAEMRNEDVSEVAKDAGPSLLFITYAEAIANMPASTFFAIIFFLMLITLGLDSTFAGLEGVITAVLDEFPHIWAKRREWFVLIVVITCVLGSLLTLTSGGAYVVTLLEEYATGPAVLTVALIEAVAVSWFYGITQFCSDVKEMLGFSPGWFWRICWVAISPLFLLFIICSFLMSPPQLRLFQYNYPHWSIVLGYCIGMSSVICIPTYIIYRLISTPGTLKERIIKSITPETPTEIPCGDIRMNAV
Outline: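 Competition binding against [3H]citalopram in rat brain stem or midbrain membranes. Ligand was used as free base, freshly prepared and kept in the dark. Ki from at least three independent experiments, each in triplicate. Values are mean ± SEM.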

[3] = target: Sodium-dependent dopamine transporter (Homo sapiens) (UniProt Q01959); test: Photo labeling activity at human DAT expressed in HEK293 cells; assay type: cell-based; conditions: tested as the 125I-labelled form
Chain of Sodium-dependent dopamine transporter (Homo sapiens) (Q01959 whole entry): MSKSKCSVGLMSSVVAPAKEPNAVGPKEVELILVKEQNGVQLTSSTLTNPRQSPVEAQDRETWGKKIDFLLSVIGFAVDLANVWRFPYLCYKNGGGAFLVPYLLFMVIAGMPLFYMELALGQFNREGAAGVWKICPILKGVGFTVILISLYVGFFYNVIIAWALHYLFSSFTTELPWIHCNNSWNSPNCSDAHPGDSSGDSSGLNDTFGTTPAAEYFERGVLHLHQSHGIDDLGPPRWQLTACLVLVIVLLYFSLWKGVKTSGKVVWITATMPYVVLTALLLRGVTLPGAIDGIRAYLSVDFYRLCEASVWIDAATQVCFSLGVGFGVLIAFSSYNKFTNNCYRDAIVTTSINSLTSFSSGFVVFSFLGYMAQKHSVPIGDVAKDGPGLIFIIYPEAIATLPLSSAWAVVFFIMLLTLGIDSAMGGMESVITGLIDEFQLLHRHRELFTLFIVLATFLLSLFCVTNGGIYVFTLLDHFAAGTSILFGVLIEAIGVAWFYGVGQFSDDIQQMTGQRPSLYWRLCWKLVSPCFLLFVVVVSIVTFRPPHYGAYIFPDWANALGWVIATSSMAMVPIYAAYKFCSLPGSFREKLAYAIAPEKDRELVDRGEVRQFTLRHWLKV
Outline: (§1)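 HEK 293 cells expressing hDAT or hSERT were photolabeled with [125I] azido ligand (specific activity about 2000 mCi/µmol, radiochemical purity 99%). Cells were solubilized and lysates immunoprecipitated with DAT- or SERT-specific antisera. Read-out was SDS-PAGE and autoradiography, detecting labeled protein bands of 80 or 66 kDa.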

[4] = target: Sodium-dependent serotonin transporter (Homo sapiens) (UniProt P31645); test: Photo labeling activity at human SERT expressed in HEK293 cells; assay type: cell-based; conditions: tested as the 125I-labelled form; outline: as §1
Chain of Sodium-dependent serotonin transporter (Homo sapiens) (P31645 whole entry, looked up): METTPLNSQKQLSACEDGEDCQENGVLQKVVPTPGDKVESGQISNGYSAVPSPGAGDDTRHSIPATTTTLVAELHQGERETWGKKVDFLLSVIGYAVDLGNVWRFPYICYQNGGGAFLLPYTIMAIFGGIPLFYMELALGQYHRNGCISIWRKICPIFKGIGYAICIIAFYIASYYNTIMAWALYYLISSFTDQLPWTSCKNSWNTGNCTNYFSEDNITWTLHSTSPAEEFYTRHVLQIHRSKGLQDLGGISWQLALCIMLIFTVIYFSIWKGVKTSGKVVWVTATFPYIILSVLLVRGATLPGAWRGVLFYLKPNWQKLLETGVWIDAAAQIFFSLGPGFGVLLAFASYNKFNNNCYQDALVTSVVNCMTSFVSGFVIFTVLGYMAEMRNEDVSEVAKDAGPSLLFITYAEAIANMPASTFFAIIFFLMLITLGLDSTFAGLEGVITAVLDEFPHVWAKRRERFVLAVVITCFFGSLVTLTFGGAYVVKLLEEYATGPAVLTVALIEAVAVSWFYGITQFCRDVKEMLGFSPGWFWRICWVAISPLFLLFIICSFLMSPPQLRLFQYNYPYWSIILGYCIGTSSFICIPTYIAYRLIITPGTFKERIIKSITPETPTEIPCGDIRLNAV

[5] = target: Sodium-dependent dopamine transporter (Homo sapiens) (UniProt Q01959); test: Photo labeling activity at human DAT expressed in HEK293 cells in the presence of (-)cocaine; assay type: cell-based; conditions: tested as the 125I-labelled form
Outline: (§2)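 Cocaine-protection version of the photolabeling. HEK 293 cells expressing hDAT or hSERT were photolabeled with [125I] azido ligand in the presence of 10 µM (-)cocaine. Cells were solubilized and immunoprecipitated with transporter-specific antisera. Read-out was SDS-PAGE and autoradiography.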

[6] = target: Sodium-dependent serotonin transporter (Homo sapiens) (UniProt P31645); test: Photo labeling activity at human SERT expressed in HEK293 cells in the presence of (-)cocaine; assay type: cell-based; conditions: tested as the 125I-labelled form; outline: as §2

| Compound | Ki [1] [nM] | Ki [2] [nM] | Activity [3] | Activity [4] | Activity [5] | Activity [6] |
| --- | --- | --- | --- | --- | --- | --- |
| COC(=O)[C@@H]1C2CCC(C[C@@H]1c1ccc(-c3ccc(N)cc3)cc1)N2C (some centres undefined) | 12.9 | 1070 | – | – | – | – |
| COC(=O)[C@@H]1C2CCC(C[C@@H]1c1ccc(-c3ccc(N)c(I)c3)cc1)N2C (some centres undefined) | 134 | 8.82 | – | – | – | – |
| COC(=O)[C@@H]1C2CCC(C[C@@H]1c1ccc(Br)cc1)N2C (some centres undefined) | 0.42 | 4.1 | – | – | – | – |
| COC(=O)[C@@H]1C2CCC(C[C@@H]1c1ccc(-c3ccc([N+](=O)[O-])cc3)cc1)N2C (some centres undefined) | 5.03 | 51 | – | – | – | – |
| COC(=O)[C@@H]1C2CCC(C[C@@H]1c1ccc(-c3ccc(N=[N+]=[N-])c(I)c3)cc1)N2C (some centres undefined) | 15.1 | 109 | Active | Active | inactive | inactive |
